Source: PubChem BioAssay (several laboratories)
Diaph act CS: compounds boosting diaphorase resazurin reduction – biochemical, uHTS, resorufin fluorescence, counter-screen for diaphorase-coupled primary assays, primary screen; Diaphorase/resazurin coupled assay, 16 min; active compounds read high; 1 = vehicle wells, 0 = NADH-free wells; activation factor at 20 µM; actives 0.005% (n = 190,000);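 active = diaphorase activity raised at least twofold by the compound at 20 µM; inactive = activation factor below 2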
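test system = bacterial diaphorase enzyme (C. kluyveri) | quantity = enzyme 0.07 U/mL final | reagent = NADH substrate 0.114 mM plus resazurin dye 0.1 mM, final | incubation = 16 min enzyme reaction, ambient temperature | buffer or medium = HEPES pH 7.4 buffer with MgCl2 and Tween 20 | signal = fluorescence of resorufin, 544 nm excitation, 590 nm emission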
Avidin bead fluor: green autofluorescence of compounds with avidin beads – biophysical, 488/530 nm, flow cytometry, artefact control, profiling panel. compound fluorescence 488/530 nm; active compounds read high. fluorescence (KMESF) at 10 µM. actives 0.38% (n = 220,000). AID 1775, 2009; in the data active = fluorescence above about 47
PMI act: activators of human PMI, primary screen, biochemical, fluorescence intensity, near-Km mannose 6-phosphate; Mannose-6-phosphate isomerase (Homo sapiens), P34949; purified human PMI, coupled resazurin fluorescence, 20 min; active compounds read high; 1 = vehicle control, 0 substrate-free wells; activation factor at 20 µM; actives 0.005% (n = 190,000);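 active = activation factor of 2 or more at 20 µM, relative to plate controls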
PMI act hi M6P: human PMI activators, high substrate, primary screen, biochemical, fluorescence intensity, near-saturating mannose 6-phosphate; Mannose-6-phosphate isomerase (Homo sapiens), P34949; coupled PMI enzyme assay, resazurin fluorescence, 20 min; active compounds read high; 1 = untreated enzyme, 0 = substrate-free blank; activation factor at 20 µM; actives 0.34% (n = 190,000);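 active = activation factor of 2 or more at 20 µM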
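Material: human phosphomannose isomerase with PGI, G6PDH, diaphorase coupling enzymes / Reagent: Man-6-P substrate 1.0 mM / Dosing: single compound dose of 20 µM, 1% DMSO final / Incubation: enzyme reaction with compound 20 min at room temperature / Signal: resorufin fluorescence (Ex 544/Em 590 nm) from resazurin via diaphorase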
NCF1 inh: p47phox/p22phox peptide binding inhibitors, primary screen, biochemical, uHTS, NADPH oxidase regulatory subunit. fluorescence polarization, 2 h. inhibition, % at 24.7 µM. AID 1274, 2008. actives 0.53% (n = 220,000). Neutrophil cytosol factor 1 (Homo sapiens), P14598;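 active = inhibition above about 30%, limit read from the data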;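 also: 0% = p47phox with labelled peptide and 100% = labelled peptide alone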
Target sequence (P14598 whole entry, looked up): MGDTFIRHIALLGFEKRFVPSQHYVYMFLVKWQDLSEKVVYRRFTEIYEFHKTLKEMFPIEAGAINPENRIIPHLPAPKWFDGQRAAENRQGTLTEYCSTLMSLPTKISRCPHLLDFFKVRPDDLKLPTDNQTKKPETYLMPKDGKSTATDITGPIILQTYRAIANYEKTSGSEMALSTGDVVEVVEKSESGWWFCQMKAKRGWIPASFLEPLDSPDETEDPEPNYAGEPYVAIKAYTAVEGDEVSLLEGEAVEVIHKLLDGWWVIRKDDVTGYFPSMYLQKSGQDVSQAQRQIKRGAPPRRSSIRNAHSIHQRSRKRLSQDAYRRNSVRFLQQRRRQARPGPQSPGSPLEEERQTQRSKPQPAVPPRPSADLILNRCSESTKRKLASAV
GSH bead fluor: compound fluorescence on glutathione beads, profiling panel, artefact control, biophysical, 488/530 nm, flow cytometry. fluorescence (KMESF) at 10 µM. GSH beads flow cytometry, compound fluorescence 488/530 nm; active compounds read high. AID 1776, 2009. actives 0.25% (n = 190,000); in the data active = fluorescence above about 89;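 also: glutathione beads carrying GST-tagged Bcl family fusion proteins plus one bare bead set; values are compound well signal with DMSO vehicle wells as background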
The depositor's hits bear a star; · = no result shown; + = active, no number. Most compounds without a hit are left out; they make up all but 1.4% or so of the library.

SMILES | Diaph act CS | Avidin bead fluor | PMI act | PMI act hi M6P | NCF1 inh | GSH bead fluor
CCOC(=O)N1CCN(C(=O)Cn2ncc3c2-c2ccccc2OC3)CC1 | 1.1 | 3 | 1.1 | 1.1 | -1.2 | 25
CC(=O)c1cc2c(cc1NC(=O)CN1CCC(Cc3ccccc3)CC1)OCO2 | 0.9 | 8 | 0.8 | 0.9 | -17.4 | 34
Cc1ccccc1CSCC(=O)NC(=O)NCc1ccco1 | 1 | 6 | 1 | 1.1 | -8.7 | 261*
O=c1cc(-c2ccc([N+](=O)[O-])cc2)c2cc3c(cc2[nH]1)OCCO3 | 1 | 24 | 1 | 1 | 3.3 | 8
CN(C)C=Nc1nc2ccccc2nc1N1CCCC1 | 0.9 | 13 | 0.8 | 0.8 | -11.1 | 10
O=c1c2c([N+](=O)[O-])cc([N+](=O)[O-])cc2sn1-c1ccc(Br)cc1 | 0.3 | -1 | -0.1 | 0 | 73.9* | 3
COc1ccccc1CCNC(=O)c1cc(-c2ccncc2)nc2ccc(Br)cc12 | 1 | 11 | 1 | 1.1 | 38.6* | 26
O=C(NCc1ccco1)C1CC2CCC1C2 (centres undefined) | 0.9 | 9 | 0.9 | 1 | -8.9 | 246*
O=C1CCN(C(=O)Nc2ccccc2Cl)N1 | 1 | 12 | 1.4 | 2.2* | -12.2 | 38
O=C1NC2(CCC3(CC2)OCCO3)NN1c1ccc(Cl)cc1 | 1 | 12 | 1.8 | 2.7* | -2.7 | 10
O=S(=O)(c1ccc(F)cc1)N1CCC(N2CCCC2)CC1 | 0.8 | 88* | 0.9 | 1 | -24.6 | 22
COc1ccccc1NC(=O)CSc1ccc2nnc(-c3ccncc3)n2n1 | 0.9 | 14 | 1.1 | 1 | -2.5 | 23
CCc1nnc(NC(=O)CCN2C(=O)CCC2=O)s1 | 0.8 | 6 | 1 | 1 | -7.1 | 264*
COc1ccc(NC(=O)c2coc3ccccc23)cc1OC | 0.8 | 6 | 1 | 0.9 | 19.8 | 259*
O=C(CN(Cc1ccccc1C(F)(F)F)C(=O)CNC(=O)c1ccco1)NC1CCCC1 | 0.8 | 104* | 0.9 | 1 | -2.5 | 36
NC(=O)SC/C(=N\S(=O)(=O)c1ccccc1)Nc1ccccc1 | 0.9 | 189* | 1 | 1 | -11.9 | 47
O=C(Cn1nnc(-c2ccccc2NC(=O)C2CC2)n1)NC1CCCCC1 | 0.9 | 13 | 1.1 | 1 | -10.5 | 23
CCN1C(=O)/C(=C/c2ccc(C)s2)SC1=Nc1ccc(OC)cc1 | 0.8 | 11 | 0.8 | 0.8 | -6.8 | 35
CCc1c(C)sc(NC(=O)OC)c1C(=O)N1CCCCC1 | 1 | 11 | 1.1 | 1.1 | 37.0* | 33
O=C(CSc1nc(-c2ccco2)cc(C(F)(F)F)n1)NN1CCOCC1 | 1 | 11 | 0.9 | 0.9 | -1.3 | 11
Cn1c(SCc2ccc(Br)cc2)nnc1-c1ccccn1 | · | 7 | · | · | 7.3 | ·
O=C(CCN1C(=O)c2cccc3cccc(c23)C1=O)Nc1ccon1 | 0.8 | 11 | 0.9 | 0.8 | -12.4 | 10
CC(=O)c1sc(NC(=O)COc2ccc(Cl)cc2Cl)nc1C | 1.1 | 10 | 1 | 1 | -35.6 | 9
O=C(c1ccc(Cn2cc(Br)cn2)o1)N1N=C(C(F)F)CC1(O)C(F)F (centres undefined) | 0.9 | 66* | 1 | 1 | -6.3 | 39
C1CC(CN2CCOCC2)CN(c2nc3nonc3nc2N2CCSCC2)C1 (centres undefined) | 1.1 | 10 | 1.1 | 1.1 | 2.5 | 9
SMILES | Diaph act CS | Avidin bead fluor | PMI act | PMI act hi M6P | NCF1 inh | GSH bead fluor
COCCN1C(=O)C(=O)/C(=C(/O)c2cccc(OC)c2)C1c1ccc(C)o1 (centres undefined) | 0.8 | 25 | 1.2 | 1.1 | -8.6 | 7
COc1ccc(-c2nc(-c3ccccc3)nc(N3CCN(C)CC3)c2C#N)cc1 | 0.9 | 51* | 0.9 | 1 | -15.1 | 13
Cc1cc2cc3c(=O)[nH]c(=O)[nH]c3nc2cc1C | · | 4 | · | · | 150.7* | ·
CSc1ccccc1NC(=O)c1cc(-c2cccnc2)nc2ccc(Br)cc12 | 0.8 | 8 | 1 | 1 | 30.8* | 16
O=C(c1cccc(F)c1)N1CCCN(C(=O)c2cccc(F)c2)CC1 | 1 | 3 | 1.1 | 1 | -10.1 | 3
Cc1c(C(=O)NCc2cccs2)oc2ccc(S(=O)(=O)N3CCOCC3)cc12 | 0.8 | 9 | 0.9 | 1 | -10.4 | 39
COc1ccccc1NC(=O)C(Sc1ccccc1)c1ccccc1 (centres undefined) | 0.9 | 1 | 0.9 | 0.9 | -10.7 | 5
COc1ccc(NC(=S)N(CCCN2CCCC2)Cc2cccn2Cc2ccc(Cl)cc2)cc1Cl | 1.3 | 6 | 1 | 1.1 | 43.1* | 17
Cc1ccc(NC(=S)N(CCCN2CCCC2)Cc2cccn2Cc2ccc(Cl)cc2)cc1Cl | 1.4 | 13 | 1 | 1.1 | 34.9* | 9
O=[N+]([O-])c1ccc(/C=N/Nc2nc(N3CCOCC3)nc(N3CCOCC3)n2)cc1 | 0.9 | 10 | 0.9 | 1 | -8.9 | 24
Cc1cccnc1NC(=O)Cn1nc([N+](=O)[O-])cc1C | 1 | 9 | 1.1 | 1.1 | 2.3 | 22
CCOc1ccc(N(CC(=O)Nc2cccc(C)c2C)S(=O)(=O)c2c(C)[nH]c(=O)[nH]c2=O)cc1 | · | 8 | · | · | -9.1 | ·
COc1cc(-c2[nH]ncc2CN2CCN(Cc3cccs3)CC2)cc(OC)c1OC | 1 | 6 | 0.9 | 0.9 | -8.7 | 15
O=C(N/N=C/c1ccco1)c1cccc([N+](=O)[O-])c1 | 1 | 3 | 1 | 1.1 | -12.7 | 10
C=C1c2ccccc2NC(=O)N1c1ccc(OC)cc1 | 0.8 | 11 | 1.7 | 2.5* | -7.9 | 12
COc1cccc(Oc2cn[nH]c2-c2ccc(OC)cc2O)c1 | 0.8 | 187* | 1 | 1 | -11.5 | 28
O=C(NCCN=C1NS(=O)(=O)c2ccccc21)c1ccc2nccnc2c1 | 0.6 | 3 | 1 | 0.8 | -15.4 | 18
O=[N+]([O-])c1ccc(Cl)c(/C=N/Nc2nc(N3CCOCC3)nc(N3CCOCC3)n2)c1 | 0.8 | 354* | 0.9 | 0.9 | -2.3 | 61
CNc1nc(-c2ccccc2)[n+](-c2ccc(C)cc2)s1 | 0.7 | 20 | 0.1 | 0.4 | 93.8* | 14
CC(=O)C1=C(O)C(=O)N(Cc2cccnc2)C1c1ccccc1Cl (centres undefined) | 0.8 | 28 | 1 | 0.9 | -8.2 | 16
